Rows were chosen to be rich in hits. Some 2.7% of all compounds tested hit in one or more screens of this group.
OX1R antag-1: OX1R (human) antagonism; 1.8% of 330,000 active; inhibition, % at 6.6 µM; OX1R-expressing cells, FRET antagonist read-out; O43613; in the data active means inhibition mostly above about 38%, no sharp cut-off; inactive means mostly below about 40%;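 further: 0% = agonist challenge alone and 100% = reference antagonist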
V1aR counter: activates human V1a receptor in oxytocin agonist counter-screen | P37288 | CHO-V1R cells, Fluo-8 calcium fluorescence, agonist mode; 0% DMSO, 100% 3 nM vasopressin | activation, % at 3 µM | 0.25% of 320,000 active | AID 2797;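 active means activation above the mean activation of all tested compounds plus 3 SD, per screening run, cut at about 20% in these data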;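 further: signal is peak over basal fluorescence ratio across a 100 second FLIPR read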
OX1R antag-2: antagonists of human orexin 1 receptor; O43613; CHO/OX1R cells, Fluo-8 calcium fluorescence, orexin A; inhibition, % at 5 µM; 0.43% of 330,000 active; AID 434989;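 active means inhibition above its plate's threshold, mean inhibition of all tested compounds on the plate plus 3 SD, cut at about 37% in these data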;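 further: 0% = orexin A challenge wells and 100% = SB-334867-A antagonist wells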
OXTR ag: activates the human oxytocin receptor | CHO-OTR cells, Fluo-8 calcium fluorescence; normalized: DMSO 0%, oxytocin 100% | AID 2435 | 0.32% of 320,000 active | activation, % at 3 µM;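 active means activation above the mean of all tested compounds plus 3 SD, cutoff set per screening run, cut at about 20% in these data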;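 further: peak over basal fluorescence ratio from a 100 s FLIPR kinetic read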
Target sequence (P30559 whole entry, looked up): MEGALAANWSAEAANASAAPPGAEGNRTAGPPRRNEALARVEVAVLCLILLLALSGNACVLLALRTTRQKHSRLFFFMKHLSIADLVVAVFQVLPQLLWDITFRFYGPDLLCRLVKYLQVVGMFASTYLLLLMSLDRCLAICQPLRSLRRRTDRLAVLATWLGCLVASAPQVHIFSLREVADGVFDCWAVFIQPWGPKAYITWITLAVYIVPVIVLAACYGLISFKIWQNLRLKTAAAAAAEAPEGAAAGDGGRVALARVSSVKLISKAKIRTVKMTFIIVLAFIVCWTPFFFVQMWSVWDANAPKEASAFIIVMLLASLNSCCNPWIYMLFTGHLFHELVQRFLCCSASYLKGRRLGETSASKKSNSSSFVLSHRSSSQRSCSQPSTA
CHO parental Ca: counter-screen for OX1R antagonists: effect in parental CHO cells; parental CHO-K1, ATP-induced calcium, Fluo-8 fluorescence; inhibition, % at 5.6 µM; 0.63% of 330,000 active;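 active means inhibition above that plate's mean sample inhibition plus 3 SD, cut at about 26% in these data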;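 further: 0% = ATP-challenged DMSO wells and 100% = DMSO wells without ATP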
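Test system: untransfected parental CHO cell line. Compound: one dose, 5.6 µM nominal. Detection: intracellular calcium via Fluo-8 no-wash fluorescent dye. Measure: % inhibition. Benchmarks: ATP-challenged DMSO wells low, unchallenged DMSO wells high.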
OXTR potentiator: human OXTR potentiation. P30559. CHO-OTR cells, Fluo-8 calcium fluorescence, potentiator mode; 0% = oxytocin EC15, 100% = EC100. activation, % at 3 µM. 0.061% of 320,000 active. AID 2445;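 active means activation above that plate's cutoff, the mean activation of tested compounds plus 3 SD, cut at about 6.6% in these data, passing the limit was not always enough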;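 further: 100% uses oxytocin at 75 nM as the full agonist control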
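Material: human OTR in CHO cells. Compound: 3.0 µM, one dose. Timing: compound 6 min at room temperature before oxytocin, 100 s read. Evaluation: % activation of max/min ratio relative to oxytocin controls. Replication: single well per compound, singlicate. Signal: Fluo-8 calcium dye fluorescence.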
* marks the source's active call; other numbers are inactive results.

SMILES | OX1R antag-1 | V1aR counter | OX1R antag-2 | OXTR ag | CHO parental Ca | OXTR potentiator
O=[N+]([O-])c1ccc2c(c1)S(=O)c1ccccc1-2 (centres undefined) | 75* | 0 | -6 | 2 | -28 | -7
COc1ccc(CCC(=O)Nc2ccc(S(=O)(=O)Nc3nccc(C)n3)cc2)cc1 | 8 | 2 | -11 | 1 | -2 | -5
CC(=O)N1c2ccc(S(=O)(=O)N3CCCCC3)cc2CC1C(=O)NCc1ccccc1C (centres undefined) | 17 | 1 | -14 | -1 | -9 | -4
COCCN=c1scc(-c2ccco2)n1/N=C/c1ccc(O)c(O)c1O | 20 | 0 | -10 | -1 | 8 | -4
CCOc1ccc(CNC(=O)c2ccccc2NC(=O)C2=CSCCO2)cc1 | 19 | -1 | -18 | -3 | -17 | -6
Cc1ccc2[nH]c(=O)c(CN(C(=O)c3cccc([N+](=O)[O-])c3)C(C)C)cc2c1 | 51* | 1 | 5 | -1 | -16 | -3
O=C(CN1C(=O)NC2(CCCC2)C1=O)Nc1cc(C(F)(F)F)ccc1N1CCCCC1 | 14 | 11 | -47 | -2 | -17 | 2
Cc1ccc([N+](=O)[O-])c(C(=O)N/N=C/c2cccnc2)c1 | 42* | 0 | -3 | 1 | -5 | -1
CNS(=O)(=O)c1cc(NC(=O)c2cncn2-c2ccccc2)ccc1C | 17 | 0 | -3 | 0 | -6 | -10
O=C(CCS(=O)(=O)c1ccccc1)Nc1ccc(-c2nc3ccccc3s2)cc1 | 13 | 1 | -19 | 2 | -6 | 8
COc1ccc(NS(=O)(=O)c2ccc(S(=O)(=O)N3CCCC3)cc2)cc1 | 17 | 16 | 14 | 16 | 40* | -32
Cc1cccc(C(=O)NNC(=S)NC(=O)c2ccccc2)c1 | 8 | 108* | 62* | 83* | 37* | -22
O=C(CCCN=C1NS(=O)(=O)c2ccccc21)OCC(=O)c1ccc(F)cc1 | 10 | 23* | 12 | 20* | 4 | -9
O=c1[nH]cnc2ccc([N+](=O)[O-])cc12 | 52* | 1 | 0 | 1 | 5 | -2
O=[N+]([O-])c1ccc(N2CCc3ccccc3C2)cc1 | 52* | 0 | 5 | -2 | -4 | -12
Nc1cc(C(=O)O)c(N)c2c1C(=O)c1ccccc1C2=O | 115* | 1 | 5 | -1 | -3 | 0
COc1ccc(NC(=O)Nc2c(C)n(C)n(-c3ccccc3)c2=O)c(OC)c1 | 4 | 0 | 3 | -1 | -2 | -8
O=C(NC1CCCC1)c1ccc2nc(-c3ccco3)c(-c3ccco3)nc2c1 | 63* | 0 | -12 | -2 | -7 | -6
COc1cccc(OC)c1C(=O)Nc1cccc2c1CCCC2 | 73* | 1 | -9 | -2 | -3 | -10
N#Cc1cc([N+](=O)[O-])ccc1NC(=O)CSc1n[nH]c(=O)n1C1CC1 | 33* | 1 | -4 | 2 | -1 | 3
Cc1cc2c(cc1C)CSC(c1ccccc1O)SC2 | 19 | 3 | 21 | 0 | 59* | -4
COC(=O)CCCC1=CC2=CC(=O)C(C)(OC(=O)c3cccs3)C(=O)C2=CN1CCCOC(C)C (centres undefined) | 63* | 0 | -24 | 0 | -13 | -9
O=C(Nc1ccc(Cl)cc1)Nc1csc([N+](=O)[O-])c1 | 83* | 4 | 65* | 8 | 65* | -16
O=C(CCSc1ccc(Br)cc1)c1ccc(O)cc1 | 22 | 2 | -15 | 0 | 5 | -9
O=C(NCCN1C(=O)S/C(=C/c2cccnc2)C1=O)C1CC(=O)N(Cc2ccccc2)C1 (centres undefined) | 53* | -1 | -22 | -1 | -7 | -4
SMILES | OX1R antag-1 | V1aR counter | OX1R antag-2 | OXTR ag | CHO parental Ca | OXTR potentiator
COc1cccc(/C=N/NC(=O)Cn2cnc3c2c(=O)n(C)c(=O)n3C)c1OC | -2 | 1 | -11 | -1 | -1 | 1
COC(=O)c1ccccc1C(=O)N(c1ccccc1)c1ccccc1 | 9 | -1 | -8 | -2 | -4 | -3
COc1ccc2cc(CCNS(=O)(=O)c3c(C)cc(C)cc3C)c(=O)[nH]c2c1 | 76* | 2 | 11 | 2 | -9 | -8
COc1ccc(C(C(=O)NC2CCCC2)N(C(=O)c2ccco2)c2cc3c(cc2C(C)=O)OCO3)cc1 (centres undefined) | 15 | -1 | -24 | 1 | -14 | -6
COC(=O)c1ccc(NC(=O)c2cccc(NC(=O)c3ccccc3)c2)cc1 | 10 | 3 | -13 | 2 | -11 | -7
CCOc1ccc(N(C)S(=O)(=O)c2ccc(C)c(C(=O)N3CCN(Cc4ccc5c(c4)OCO5)CC3)c2)cc1 | 4 | 6 | -26 | 5 | -18 | -3
COc1ccc(S(=O)(=O)N2CCN(C(=O)c3ccc(NC(C)=O)cc3)CC2)cc1 | 1 | 0 | -9 | 0 | -17 | 3
Cc1nnc(SCC(=O)NC(=O)Nc2ccc3c(c2)OCCO3)n1N | 16 | 1 | 4 | 1 | 6 | 1
CC(=O)NC(CC(=O)NNC(=O)C(C)Oc1ccccc1F)c1ccccc1 (centres undefined) | 14 | 1 | -16 | 1 | 1 | 4
CC(=O)c1cccc(NC(=O)CN2C(=O)C(=O)N(Cc3ccco3)C2=O)c1 | 4 | 0 | -6 | 1 | -10 | 6
COc1ccc2oc(C(=O)OCC(=O)N(C)Cc3ccccc3)c(C)c2c1 | 16 | 0 | -36 | -1 | -4 | -2
CCOc1cccc(-c2c(C(=O)N/N=C(\C)c3cccs3)nnn2-c2nonc2N)c1 | -2 | 36* | -13 | 36* | -15 | -11
CC(=O)Nc1cccc(C(=O)/C=C/c2ccc(N(C)C)cc2)c1 | 21 | 132* | 100* | 195* | 82* | -19
c1coc(-c2nc3ccccc3nc2-c2ccco2)c1 | 43* | 0 | -3 | -1 | -23 | 2
CCc1sc(N2C(=O)C3C4CCC(C4=C(C)C)C3C2=O)nc1-c1ccccc1 (centres undefined) | 38* | -1 | 23 | -2 | -38 | -10
C/C(CC(=O)Nc1c(C)cc(C)cc1C)=N\NC(=O)Cc1ccccc1 | 16 | 0 | -26 | -1 | -19 | -9
O=[N+]([O-])c1cc(Br)c(OCc2nnc(-c3ccccc3)o2)c(Br)c1 | 7 | -1 | -22 | -1 | -13 | -3
NC(=O)c1ccsc1NC(=O)COC(=O)c1ccc([N+](=O)[O-])o1 | 25 | 4 | -11 | 6 | -24 | -6
c1ccc(CNc2c(-c3cccc(SC4CCCCC4)c3)nc3ccccn23)cc1 | 35 | 1 | 73* | -1 | 82* | -4
COc1cc(/C=C2\SC(=S)N(Nc3ccccc3)C2=O)ccc1O | 21 | 24* | 40 | 58* | 42* | -22
CCCCN(C)C1=CC2=CC(=C(C#N)C#N)CCC2CC1 (centres undefined) | 25 | 873* | 106* | 771* | 101* | -23
